Data taken from ChEMBL document CHEMBL1154198, “Chemical genetics of Plasmodium falciparum” (Nature, 2010).

Assays:
[1] = tested on: Plasmodium falciparum; test: ST_JUDE: Plasmodium falciparum 3D7 EC50 (uM) as measured by SYBR green dye; assay type: functional, organism-based
[2] = tested on: Plasmodium falciparum; test: ST_JUDE: Plasmodium falciparum K1 EC50 (uM) as measured by SYBR green dye; assay type: functional, organism-based
[3] = tested on: Plasmodium falciparum; test: ST_JUDE: Cytotoxicity against Plasmodium falciparum 3D7; assay type: functional, organism-based
How it was run: (§1)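 Asexual P. falciparum grown in human erythrocytes, exposed to compounds for 72 h, and growth read as the DNA quantity in treated versus control cultures. Dose-response run at 12 concentrations from 10 μM to 5 nM.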

[4] = tested on: Plasmodium falciparum; test: ST_JUDE: Cytotoxicity against Plasmodium falciparum K1; assay type: functional, organism-based; how it was run: as §1
[5] = tested on: Plasmodium falciparum; test: ST_JUDE: Cytotoxicity against Plasmodium falciparum V1/S; assay type: functional, organism-based
[6] = tested on: Toxoplasma gondii; test: ST_JUDE: Growth inhibition of to Toxoplasma gondii, in human U-2OS cells, as measured by luciferase.; assay type: functional, organism-based; settings: RH, U2OS
How it was run: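 T. gondii parasites engineered to express luciferase; drug sensitivity read by luminescence.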

[7] = tested on: Trypanosoma brucei; test: ST_JUDE: Cytotoxicity using luciferase to measure ATP as an indicator of the viability of Trypanosoma brucei; assay type: functional, organism-based
[8] = tested on: Leishmania major; test: ST_JUDE: Cytotoxicity using Alamar Blue to measure viability of Leishmania major; assay type: functional, organism-based
How it was run: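 L. major promastigotes; drug susceptibility read with Alamar Blue.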

[9] = ST_JUDE: Cytotoxicity using luciferase to measure ATP as an indicator of the viability of human foreskin fibroblast cells (BJ); assay type: toxicity, cell-based
[10] = ST_JUDE: Cytotoxicity using luciferase to measure ATP as an indicator of the viability of human epithelial hepatocellular carcinoma cells (HepG2); assay type: toxicity, cell-based
[11] = ST_JUDE: Cytotoxicity using luciferase to measure ATP as an indicator of the viability of human epithelial embryonic kidney cells (HEK293); assay type: toxicity, cell-based
[12] = ST_JUDE: Cytotoxicity using luciferase to measure ATP as an indicator of the viability of human Burkitt''s lymphoma lymphoblast cells (Raji); assay type: toxicity, cell-based
[13] = tested on: Plasmodium falciparum; test: ST_JUDE: Cytotoxicity against Plasmodium falciparum Dd2; assay type: functional, organism-based
[14] = tested on: Plasmodium falciparum; test: ST_JUDE: Cytotoxicity against Plasmodium falciparum W2; assay type: functional, organism-based
[15] = tested on: Plasmodium falciparum; test: ST_JUDE: Cytotoxicity against Plasmodium falciparum SB-A6; assay type: functional, organism-based
[16] = tested on: Plasmodium falciparum; test: ST_JUDE: Cytotoxicity against Plasmodium falciparum D10 transfected with yeast DHOD; assay type: functional, organism-based

| Compound | EC50 [1] [nM] | EC50 [2] [nM] | EC50 [3] [nM] | EC50 [4] [nM] | EC50 [5] [nM] | EC50 [6] [nM] | EC50 [7] [nM] | EC50 [8] [nM] | EC50 [9] [nM] | EC50 [10] [nM] | EC50 [11] [nM] | EC50 [12] [nM] | EC50 [13] [nM] | EC50 [14] [nM] | EC50 [15] [nM] | EC50 [16] [nM] |
| --- | --- | --- | --- | --- | --- | --- | --- | --- | --- | --- | --- | --- | --- | --- | --- | --- |
| COc1ccc(NC(=O)C2c3ccccc3C(=O)N(CC(C)C)C2c2cccs2)cc1OC (centres undefined) | 50.1 | 51.8 | 105 | 110 | 132 | > 24100 | 6930 | > 18800 | > 44000 | > 44000 | > 44000 | > 44000 | 123 | 49.6 | 90 | 91.3 |
| CC(C)(C)C(=O)N1CCN(c2ccc([N+](=O)[O-])c(NC3CC3)c2)CC1 | 670 | 642 | 1240 | 1070 | 1150 | > 23800 | 21300 | > 18600 | > 43400 | > 43400 | > 43400 | > 43400 | 1050 | 480 | 1240 | 1360 |
| CC(=O)N(C1=C(N(C)C)C(=O)c2ccccc2C1=O)c1ccc(F)cc1 | 68.5 | 144 | 12.1 | 15.2 | 11.9 | 630 | 571 | > 13700 | 3830 | 712 | 7540 | 284 | 12.5 | 77.3 | 29.7 | 17.6 |
| CCc1ccc(S(=O)(=O)NC2=C/C(=N\c3ccccc3)C(=O)c3ccccc32)cc1 | 557 | 472 | 284 | 276 | 404 | > 16900 | 1460 | > 13200 | 5650 | 4290 | 5210 | 2660 | 575 | 484 | 340 | 373 |
| CCOC(=O)C1=C(C)N=c2s/c(=C/c3ccccc3O)c(=O)n2C1c1ccccc1 (centres undefined) | > 15000 | 390 | 317 | 343 | > 9410 | > 20100 | 6970 | > 15700 | > 36600 | > 36600 | > 36600 | > 36600 | 2180 | 2210 | 513 | 486 |
| CCn1nc(-c2ccc(C(F)(F)F)cc2)nc2c(=O)n(C)c(=O)nc1-2 | 779 | 1370 | 402 | 246 | 225 | > 27400 | > 48000 | > 21400 | > 50100 | 2870 | > 50100 | > 50100 | 4550 | 90.4 | 1300 | 613 |
| Cn1c(=O)c2c(-c3ccc(C(C)(C)C)cc3)n(-c3cc(Cl)ccc3O)cc2n(C)c1=O | 1140 | 1220 | > 10200 | > 10200 | 988 | > 21700 | 6750 | > 16900 | > 39500 | > 39500 | > 39500 | > 39500 | 1270 | 780 | 976 | 982 |
| O=C1C(Nc2ccc(Br)cc2)=C(n2nnc3ccccc32)C(=O)c2ccccc21 | 28.2 | 21.6 | 60.2 | 24.5 | 32.6 | > 13600 | 1310 | > 10600 | > 24800 | > 24800 | > 24800 | > 24800 | 590 | > 6370 | 80.1 | 59.3 |
| Oc1ccc(Br)cc1CN1CCN(Cc2ccccc2F)CC1 | 719 | 334 | 2060 | 745 | 936 | > 19800 | 27200 | > 15500 | > 36100 | > 36100 | > 36100 | > 36100 | 1790 | 1610 | 2770 | 3660 |
